KCNK9 inh: blocks the human KCNK9 two-pore domain potassium channel | B-score at 10 µM | HEK293 KCNK9, FluxOR thallium flux fluorescence; hits give low values | AID 488922 | actives 1.2% (n = 310,000);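 active means ratio B-score over 3 SD below the library mean, with starting fluorescence within 5 SD of its mean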;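 further: negative B-score means less thallium flux so channel inhibition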
Target sequence (Q9NPC2 whole entry, looked up, the tested form may be a part): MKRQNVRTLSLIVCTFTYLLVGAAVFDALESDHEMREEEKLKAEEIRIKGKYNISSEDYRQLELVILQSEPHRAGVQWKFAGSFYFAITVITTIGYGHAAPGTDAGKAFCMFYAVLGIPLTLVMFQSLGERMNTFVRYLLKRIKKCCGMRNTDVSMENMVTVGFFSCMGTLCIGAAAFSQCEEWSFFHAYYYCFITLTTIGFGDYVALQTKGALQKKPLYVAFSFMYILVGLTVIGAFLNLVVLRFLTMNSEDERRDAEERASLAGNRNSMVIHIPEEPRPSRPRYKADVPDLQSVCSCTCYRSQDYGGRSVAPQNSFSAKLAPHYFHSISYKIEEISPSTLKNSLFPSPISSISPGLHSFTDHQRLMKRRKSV
KCNK3 inh: human KCNK3 channel inhibition, primary screen; O14649; CHO-KCNK3 thallium flux, FluxOR fluorescence; hits give low values; B-score at 10 µM; actives 0.84% (n = 340,000); AID 602410;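 active means B-score under library mean minus 4 SD, starting fluorescence ratio at most library mean plus 5 SD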;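 further: more negative B-score means stronger inhibition of thallium flux through KCNK3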
hERG protect: shields human hERG channel from block by proarrhythmic agents. Q12809. CHO-hERG, FluxOR thallium flux, dofetilide IC70 present. activation (rescue from dofetilide block), less the hit threshold, % at 10 µM. actives 0.51% (n = 310,000). AID 1511;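 active means activation above the mean of controls blocked by dofetilide plus 5 SD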;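 further: thallium influx through hERG after potassium depolarization seen as dye fluorescence rise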
Kir21 inh: Kir2.1 (mouse) channel inhibition; HEK293-Kir2.1, FluxOR thallium flux fluorescence; hits give low values; actives 0.85% (n = 310,000); B-score at 10 µM; AID 1672;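 active means fluorescence ratio B-score at or below minus 3 SD of library scores, with starting-brightness B-score within 2 SD, cut at about -4.2 in these data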;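 further: channel flux triggered by added potassium and thallium sulfate stimulus; B-score of peak minus minimum fluorescence over baseline after thallium stimulus; more negative B-score means stronger Kir2.1 block with less thallium influx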
KCNQ1 block: human KCNQ1 channel inhibition. P51787. CHO-K1 KCNQ1, FluxOR thallium flux fluorescence; hits give high values. B-score at 10 µM. actives 1.3% (n = 310,000). AID 2642;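 active means compounds whose thallium flux B-score, printed positive for inhibition, exceeds three library SD while starting fluorescence stays within three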;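 further: channel opened by potassium depolarization with thallium stimulus after 20 min compound exposure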
KCNQ1 pot: potentiates or activates the human KCNQ1 potassium channel; actives 0.35% (n = 310,000); B-score at 10 µM; CHO-K1 KCNQ1, thallium flux FluxOR fluorescence; hits give high values; P51787;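 active means fluorescence ratio B-score, a plate-corrected score, at least three library SD, with initial intensity B-score within 5 SD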
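assay system = KCNQ1-transfected CHO-K1 cells | medium = assay buffer with matched DMSO | probe or stimulus = depolarizing K+/Tl+ stimulus, K2SO4 and Tl2SO4 each 12.5 mM in 5x stock | dosing = single dose | incubation = dye 90 min, compound 20 min, room temperature | detection = kinetic FluxOR fluorescence, 10 s baseline plus 110 s post-stimulus | evaluation = ratio B score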
* = called active by the depositor; i = inactive; . = no result given. A selection: hits, their analogues and other compounds. The true share with any hit is near 3.7%.

SMILES	KCNK9 inh	KCNK3 inh	hERG protect	Kir21 inh	KCNQ1 block	KCNQ1 pot
CCOC(=O)C1=C(C)N=C2SCCC(=O)N2[C@@H]1c1cccs1	i	i	-4.6	-4.29*	i	i
Cc1c(Br)c([N+](=O)[O-])nn1CC(=O)NC1CCCCCC1	i	i	-12.2	-0.62	i	i
COc1ccc(C(=O)C[n+]2cccc(C)c2C)cc1[N+](=O)[O-]	i	i	-14.2	1.21	i	i
O=C(NCc1ccc2c(c1)OCO2)c1cccc(F)c1	i	i	-5.5	-0.48	i	i
CC1=CCC2C(=O)N(c3ccc(OC(=O)c4ccco4)cc3)C(=O)C2C1 (configuration not stated)	i	i	-11.9	-7.86*	i	i
CCC(C(=O)NCCCN1CCN(CCCNC(=O)C(CC)c2ccccc2)CC1)c1ccccc1 (configuration not stated)	i	i	4.9*	-0.27	i	i
COCCn1c(C)cc(C(=O)CSc2nnnn2C2CCCC2)c1C	.	i	.	.	.	.
CCc1ccc(NC(=O)CCc2nnc3ccc(N4CCCC4)nn23)cc1	i	i	-15.8	0.93	i	i
O=C(CSc1nc2ccc(Cl)cc2[nH]1)Nc1ccc2[nH]c(=O)[nH]c2c1	i	i	-17.7	0.67	i	i
O=S(=O)(Nc1ccc2cn[nH]c2c1)c1ccc(Cl)cc1	i	i	-6.9	-2.76	i	i
O=C(N/N=C/c1cccnc1)c1ccccc1[N+](=O)[O-]	i	i	0.7	-1.23	i	i
COc1cc(C2C(C#N)=C(N)N(Nc3ccccc3)C3=C2C(=O)CC(C)(C)C3)ccc1OCc1ccccc1 (configuration not stated)	-7.29*	i	-10.1	-1.16	i	i
CCOC(=O)CN1C(c2ccccc2O)Nc2ccc(Br)cc2C1c1ccccc1 (configuration not stated)	-7.38*	i	-6.8	0.05	i	i
C[C@]12c3[nH]c4ccc(Cl)cc4c3CCN1C(=O)[C@@H](CC(=O)NCCC1=CCCCC1)C[C@@H]2C(=O)N1CCOCC1	.	i	.	.	.	.
CC(C)C[C@@H](CO)N1CCN(Cc2cccnc2)CCC1=O	i	i	0.0	1.43	i	i
C=CCNC(=S)NNC(=O)Cn1c(-c2ccccc2)cc(=O)n2ncnc12	i	i	-5.5	-1.49	i	i
Cc1nc(SCC(=O)c2ccccc2)c(C#N)c(-c2ccco2)c1C(=O)NCc1ccco1	i	i	-13.9	0.21	6*	i
CSc1nc(Oc2ccc3ccccc3c2)c2ccccc2n1	-7.15*	i	-10.4	-0.01	i	i
C=CCn1c(Cc2cccs2)nnc1SC/C=C/c1ccccc1	i	i	-14.6	-14.9*	i	i
Cc1ccc(C(=O)NCCSCc2ccccc2)cc1[N+](=O)[O-]	i	i	-2.6	0.03	i	i
CC(=O)c1cccc(NC(=S)NCCCCc2ccccc2)c1	i	i	-9.4	-1.43	6*	i
CC(=O)Oc1ccc2c(c1)O/C(=C\c1ccncc1)C2=O	i	i	-27.3	-8.95	9*	i
Cc1cc(C)nc(SC(C)CNS(=O)(=O)c2ccccc2)n1 (configuration not stated)	i	i	-20.1	0.07	i	i
CCC(C(=O)OCC(=O)N1CCN(c2ccc(OC)cc2)CC1)c1ccccc1 (configuration not stated)	.	i	.	.	.	.
CCc1ccc(CN(C)CC(O)COc2cccc3ccccc23)cc1 (configuration not stated)	i	i	-15.4	-16.3*	i	i
O=C(NNc1nc2c(F)cc(F)cc2s1)c1ccccc1	i	i	-7.3	0.28	i	61*
COc1ccc(C2C(C(=O)Nc3cccc(C)n3)c3ccccc3C(=O)N2C)cc1 (configuration not stated)	i	i	-10.8	0.04	i	i

Screening results as filed in PubChem BioAssay.
